Data reported in ChEMBL document CHEMBL1165887, “Structure-activity relationships of monomeric C2-aryl pyrrolo[2,1-c][1,4]benzodiazepine (PBD) antitumor agents” (J Med Chem, 2010).

How the values were obtained:
[1] = system: K562; experiment: Cytotoxicity against human K562 cells after 96 hrs by alamar blue assay; type: functional, cell-based; details: K562, 96 h
In short: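 K562 cells kept in RPMI with 10% fetal calf serum and 2 mM glutamine, seeded at 10⁴ cells/mL. Compounds serially diluted in DMSO and added in triplicate; exposure 96 h at 37 °C, 5% CO₂. Alamar Blue (1 μM final) then added for a further 4 h; read by fluorescence emission at 580-620 nm.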

[2] = Growth inhibition of human NCI60 cells after 48 hrs by SRB assay; type: functional; details: NCI60, 48 h; for CC50: read-out: LC50 (the source's name)

COc1cc2c(cc1OC)C(=O)N1C=C(c3cccc(N)c3)C[C@H]1C=N2
IC50 [1]: 59.5 nM
GI50 [2]: 4 nM
TGI [2]: 50 nM
CC50 [2]: 5890 nM

COc1cc2c(cc1OC)C(=O)N1C=C(c3ccc(C(N)=O)cc3)C[C@H]1C=N2
IC50 [1]: 15.6 nM
GI50 [2]: 9 nM
TGI [2]: 460 nM
CC50 [2]: 13800 nM

COc1cc2c(cc1OC)C(=O)N1C=C(c3ccc(C(=O)N4CCN(C)CC4)cc3)C[C@H]1C=N2
IC50 [1]: 59.5 nM
GI50 [2]: 15 nM
TGI [2]: 710 nM
CC50 [2]: 13800 nM

COc1cc2c(cc1OC)C(=O)N1C=C(c3ccc(C(=O)NCCO)cc3)C[C@H]1C=N2
IC50 [1]: 161 nM
GI50 [2]: 158 nM
TGI [2]: 1860 nM
CC50 [2]: 12600 nM

COc1cc2c(cc1OC)C(=O)N1C=C(c3ccc(N4CCN(C)CC4)cc3)C[C@H]1C=N2
IC50 [1]: 0.63 nM
GI50 [2]: 5 nM
TGI [2]: 80 nM
CC50 [2]: 8320 nM

COc1cc2c(cc1OC)C(=O)N1C=C(c3ccc(N4CCOCC4)cc3)C[C@H]1C=N2
IC50 [1]: 8.8 nM
GI50 [2]: 5 nM
TGI [2]: 160 nM
CC50 [2]: 13200 nM

COc1cc2c(cc1OC)C(=O)N1C=C(c3ccc(NC(C)=O)cc3)C[C@H]1C=N2
IC50 [1]: 29.7 nM
GI50 [2]: 6 nM
TGI [2]: 200 nM
CC50 [2]: 11500 nM

COc1cc2c(cc1OC)C(=O)N1C=C(/C=C/c3ccc(F)cc3)C[C@H]1C=N2
IC50 [1]: 0.13 nM
GI50 [2]: 5 nM
TGI [2]: 10 nM
CC50 [2]: 1100 nM

COc1cc2c(cc1OC)C(=O)N1C=C(c3ccc4ccc5cccc6ccc3c4c56)C[C@H]1C=N2
IC50 [1]: 86.2 nM
GI50 [2]: 398 nM
TGI [2]: 1440 nM
CC50 [2]: 10700 nM

COc1cc2c(cc1OC)C(=O)N1C=C(c3ccc(C(=O)NCCCN(C)C)cc3)C[C@H]1C=N2
IC50 [1]: 165 nM
GI50 [2]: 58 nM
TGI [2]: 830 nM
CC50 [2]: 35500 nM

COc1cc2c(cc1OC)C(=O)N1C=C(c3cccc4c3oc3ccccc34)C[C@H]1C=N2
IC50 [1]: 162 nM
GI50 [2]: 49 nM
TGI [2]: 210 nM
CC50 [2]: 2820 nM

COc1cc2c(cc1OC)C(=O)N1C=CC[C@H]1C=N2
IC50 [1]: 14.4 nM
GI50 [2]: 1350 nM
TGI [2]: 8130 nM
CC50 [2]: 60200 nM

COc1cc2c(cc1OC)C(=O)N1C=C(c3ccccc3C(F)(F)F)C[C@H]1C=N2
IC50 [1]: 258 nM
GI50 [2]: 16 nM
TGI [2]: 160 nM
CC50 [2]: 4360 nM

COc1cc2c(cc1OC)C(=O)N1CCC[C@H]1C=N2
IC50 [1]: 488 nM
GI50 [2]: 2140 nM
TGI [2]: 19000 nM
CC50 [2]: 57500 nM

COc1cc2c(cc1OC)C(=O)N1C=C(c3cccnc3)C[C@H]1C=N2
IC50 [1]: 18.2 nM
GI50 [2]: 5 nM
TGI [2]: 70 nM
CC50 [2]: 17000 nM

COc1cc2c(cc1OC)C(=O)N1C=C(c3ccc(C(=O)O)cc3)C[C@H]1C=N2
IC50 [1]: > 1000 nM
GI50 [2]: 13200 nM
TGI [2]: 23400 nM
CC50 [2]: 25100 nM

COc1cc2c(cc1OC)C(=O)N1C=C(c3ccc(F)cc3)C[C@H]1[C@H](S(=O)(=O)O)N2
IC50 [1]: 16.3 nM
GI50 [2]: 5 nM
TGI [2]: 40 nM
CC50 [2]: 1.6 nM

COc1cc2c(cc1OC)C(=O)N1C=C(/C=C/c3ccccc3)C[C@H]1C=N2
IC50 [1]: 0.1 nM
GI50 [2]: 4 nM
TGI [2]: 20 nM
CC50 [2]: 1580 nM

COc1cc2c(cc1OC)C(=O)N1C=C(c3cccc(C)c3)C[C@H]1C=N2
IC50 [1]: 9.5 nM
GI50 [2]: 5 nM
TGI [2]: 70 nM
CC50 [2]: 7580 nM

COc1cc2c(cc1OC)C(=O)N1C=C(c3cc4ccccc4o3)C[C@H]1C=N2
IC50 [1]: 10.8 nM
GI50 [2]: 6 nM
TGI [2]: 50 nM
CC50 [2]: 440 nM

COc1cc2c(cc1OC)C(=O)N1C=C(c3ccc([N+](=O)[O-])cc3)C[C@H]1C=N2
IC50 [1]: 13.1 nM
GI50 [2]: 4 nM
TGI [2]: 70 nM
CC50 [2]: 6920 nM

COc1cc2c(cc1OC)C(=O)N1C=C(c3cccc(C(=O)NCCCN(C)C)c3)C[C@H]1C=N2
IC50 [1]: 273 nM
GI50 [2]: 102 nM
TGI [2]: 850 nM
CC50 [2]: 14100 nM

COc1cc2c(cc1OC)C(=O)N1C=C(c3cc4ccccc4s3)C[C@H]1C=N2
IC50 [1]: 26.7 nM
GI50 [2]: 5 nM
TGI [2]: 90 nM
CC50 [2]: 540 nM

COc1cccc(C2=CN3C(=O)c4cc(OC)c(OC)cc4N[C@@H](S(=O)(=O)O)[C@@H]3C2)c1
IC50 [1]: 7.1 nM
GI50 [2]: 5 nM
TGI [2]: 70 nM
CC50 [2]: 0.4 nM

COc1cc2c(cc1OC)C(=O)N1C=C(c3cccc(C(F)(F)F)c3)C[C@H]1C=N2
IC50 [1]: 46.8 nM
GI50 [2]: 6 nM
TGI [2]: 30 nM
CC50 [2]: 1350 nM

COc1cc2c(cc1OC)C(=O)N1C=C(/C=C/c3ccc(C(F)(F)F)cc3)C[C@H]1C=N2
IC50 [1]: 31.2 nM
GI50 [2]: 3 nM
TGI [2]: 20 nM
CC50 [2]: 1100 nM

COc1ccc2cc(C3=CN4C(=O)c5cc(OC)c(OC)cc5N=C[C@@H]4C3)ccc2c1
IC50 [1]: 2.3 nM
GI50 [2]: 0.9 nM
TGI [2]: 7 nM
CC50 [2]: 270 nM

COc1cc2c(cc1OC)C(=O)N1C=C(c3cccc4c3sc3ccccc34)C[C@H]1C=N2
IC50 [1]: 163 nM
GI50 [2]: 25 nM
TGI [2]: 220 nM
CC50 [2]: 5370 nM

COc1cc2c(cc1OC)C(=O)N1C=C(c3cccc4c3Sc3ccccc3S4)C[C@H]1C=N2
IC50 [1]: > 1000 nM
GI50 [2]: 501 nM
TGI [2]: 1740 nM
CC50 [2]: 8910 nM

COc1cc2c(cc1OC)C(=O)N1C=C(c3cccc(OC(F)(F)F)c3)C[C@H]1C=N2
IC50 [1]: 76.5 nM
GI50 [2]: 6 nM
TGI [2]: 180 nM
CC50 [2]: 7240 nM

COc1cc2c(cc1OC)C(=O)N1C=C(c3c(OC)cccc3OC)C[C@H]1C=N2
IC50 [1]: 61 nM
GI50 [2]: 110 nM
TGI [2]: 1100 nM
CC50 [2]: 11700 nM

COc1cc2c(cc1OC)C(=O)N1C=C(c3ccc(Cl)c(Cl)c3)C[C@H]1C=N2
IC50 [1]: 106 nM
GI50 [2]: 3 nM
TGI [2]: 50 nM
CC50 [2]: 3020 nM

COc1cc2c(cc1OC)C(=O)N1C=C(c3cccc4ccccc34)C[C@H]1C=N2
IC50 [1]: 572 nM
GI50 [2]: 138 nM
TGI [2]: 950 nM
CC50 [2]: 13900 nM

COc1cc2c(cc1OC)C(=O)N1C=C(c3cccc(F)c3)C[C@H]1C=N2
IC50 [1]: 6.4 nM
GI50 [2]: 3 nM
TGI [2]: 50 nM
CC50 [2]: 16600 nM

C=CC1=CN2C(=O)c3cc(OC)c(OC)cc3N=C[C@@H]2C1
IC50 [1]: 2.7 nM
GI50 [2]: 78 nM
TGI [2]: 1230 nM
CC50 [2]: 30200 nM

COc1cc2c(cc1OC)C(=O)N1C=C(c3ccc4ncccc4c3)C[C@H]1[C@H](S(=O)(=O)O)N2
IC50 [1]: 1.3 nM
GI50 [2]: 0.2 nM
TGI [2]: 4 nM
CC50 [2]: 1.4 nM

COc1cc2c(cc1OC)C(=O)N1C=C(c3ccc(O)cc3)C[C@H]1C=N2
IC50 [1]: 10.3 nM
GI50 [2]: 2 nM
TGI [2]: 80 nM
CC50 [2]: 3390 nM

COc1cc2c(cc1OC)C(=O)N1C=C(c3ccccc3)C[C@H]1[C@H](S(=O)(=O)O)N2
IC50 [1]: 16.5 nM
GI50 [2]: 54 nM
TGI [2]: 430 nM
CC50 [2]: 2.5 nM

COc1cc2c(cc1OC)C(=O)N1C=C(c3cccc(C(=O)NCCN(C)C)c3)C[C@H]1C=N2
IC50 [1]: 119 nM
GI50 [2]: 27 nM
TGI [2]: 1860 nM
CC50 [2]: 10500 nM

COc1cc2c(cc1OC)C(=O)N1C=C(c3cccc(C#N)c3)C[C@H]1C=N2
IC50 [1]: 15.1 nM
GI50 [2]: 4 nM
TGI [2]: 560 nM
CC50 [2]: 16200 nM
